This is an account of results in ChEMBL document CHEMBL4265975, “Synthesis, biological evaluation and molecular modeling of a novel series of fused 1,2,3-triazoles as potential anti-coronavirus agents” (Bioorg Med Chem Lett, 2018).

The nature of data set [1]: Selectivity index, ratio of MCC for HEL cells to EC50 for Human coronavirus 229E infected in HEL cells. The note with it: read-out: Selectivity Index. In kind it is toxicity, cell-based. In outline: (§1)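 SI is MCC divided by EC50. […] MCC was measured in parallel on HEL cells seeded at 5 x 10^3 cells/well, as the lowest concentration causing microscopically visible alteration of cell morphology. The top concentration tested was 100 µM.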

The subject of data set [2] is Human alphaherpesvirus 2. Briefly: Antiviral activity against Human herpesvirus 2 strain G infected in human HEL cells assessed as inhibition of virus-induced cytopathic effect after 3 days by microscopic method. In kind it is functional, organism-based. The note with it: Human alphaherpesvirus 2, strain G, 72 h. Background: Damage to the host cells serves as the signal in cytopathic effect assays.

Data set [3] can be described thus: Selectivity index, ratio of MCC for HEL cells to EC50 for Herpes simplex virus 2 strain G infected in HEL cells. In kind it is toxicity, cell-based. The settings on record: human, read-out: Selectivity Index. The essentials:
as §1

The subject of data set [4] is Vaccinia virus. As to the kind of experiment: Antiviral activity against Vaccinia virus infected in human HEL cells assessed as inhibition of virus-induced cytopathic effect after 3 days by microscopic method. The note with it: Orthopoxvirus vaccinia, 72 h. In kind it is functional, organism-based.
Data set [5] is described as follows: Cytotoxicity against HEL cells assessed as alteration in cell morphology after 3 days by microscopic method. In kind it is cell-based. The note with it: human. The essentials:
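HEL cells were seeded at 5 x 10^3 cells/well and exposed to graded compound concentrations, up to 100 μM, in parallel with the antiviral assay. Cell morphology was examined by light microscopy. MCC is the minimum concentration causing a microscopically detectable alteration of normal cell morphology.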

Data set [6] deals with Human alphaherpesvirus 1. Briefly: Antiviral activity against acyclovir-resistant TK-defecient Herpes simplex virus 1 KOS infected in human HEL cells assessed as inhibition of virus-induced cytopathic effect after 3 days by microscopic method. In kind it is functional, organism-based. The settings on record: Human alphaherpesvirus 1, KOS, 72 h.
Data set [7] is described as follows: Selectivity index, ratio of MCC for HEL cells to EC50 for Vaccinia virus infected in HEL cells. In kind it is toxicity, cell-based. The note with it: human, read-out: Selectivity Index. The essentials:
as §1

Data set [8] is described as follows: Selectivity index, ratio of MCC for HEL cells to EC50 for Human adenovirus 2 infected in HEL cells. In kind it is toxicity, cell-based. The note with it: read-out: Selectivity Index. The essentials:
as §1

In data set [9] the test system is Human adenovirus 2. Briefly: Antiviral activity against Human adenovirus 2 infected in human HEL cells assessed as inhibition of virus-induced cytopathic effect after 3 days by microscopic method. In kind it is functional, organism-based. The note with it: Human mastadenovirus C, 72 h. In outline:
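HEL cells were infected with adenovirus 2 for 2 h. Residual virus was then removed and the cells were incubated with medium containing graded compound concentrations for 3 days at 37°C. Virus-induced cytopathogenicity was scored microscopically.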

Data set [10] is described as follows: Selectivity index, ratio of MCC for HEL cells to EC50 for acyclovir-resistant TK-defecient Herpes simplex virus 1 KOS infected in HEL cells. In kind it is toxicity, cell-based. The settings on record: human, read-out: Selectivity Index. The essentials: as §1
The nature of data set [11]: Selectivity index, ratio of MCC for HEL cells to EC50 for Herpes simplex virus 1 KOS infected in HEL cells. In kind it is toxicity, cell-based. The note with it: human, read-out: Selectivity Index. In outline: as §1
Data set [12] has as its system Human coronavirus 229E. As to the kind of experiment: Antiviral activity against Human coronavirus 229E infected in HEL cells assessed as reduction in virus-induced pathogenicity after 3 days by microscopic method. In kind it is functional, organism-based. The note with it: 72 h.
Data set [13] relates to Human alphaherpesvirus 1. Briefly: Antiviral activity against Herpes simplex virus 1 KOS infected in human HEL cells assessed as inhibition of virus-induced cytopathic effect after 3 days by microscopic method. In kind it is functional, organism-based. The note with it: Human alphaherpesvirus 1, KOS, 72 h.

With `CCOC(=O)C1(Cc2ccccc2)CN(c2ccccc2)Cc2nnn(CCCCCO)c21` (stereo not given), the selectivity ratio in data set [1], in data set [3], in data set [7], in data set [8], in [10] and in data set [11] was > 8 each time. Moreover, the EC50 in data set [2], in data set [4], in data set [6], in [9], in data set [12] and in [13] was > 100 µM each time. Further, the MCC at 72 h in data set [5] is > 100 µM.

For the molecule `CCOC(=O)C1(Cc2ccccc2)CN(c2ccccc2)Cc2nnn(Cc3c(F)cccc3Cl)c21` (stereo not given), the selectivity ratio in [1], in data set [3], in [7], in data set [8], in [10] and in data set [11] was > 8 in each case. Besides, the EC50 in data set [2], in data set [4], in data set [6], in data set [9], in data set [12] and in [13] was > 100 µM in each case. The MCC at 72 h in data set [5] is > 100 µM.

For the molecule `CCOC(=O)C1(Cc2ccc(F)cc2)CN(c2ccccc2)Cc2nnn(Cc3cccc(F)c3)c21` (stereo not given), the selectivity ratio in data set [1], in [3], in data set [7], in [8], in data set [10] and in [11] was > 8 in each case. Besides, the EC50 in [2], in data set [4], in data set [6], in data set [9], in data set [12] and in data set [13] was > 100 µM throughout. The MCC at 72 h in data set [5] is > 100 µM.

For the molecule `CCOC(=O)C1(Cc2ccc(F)cc2)CN(c2ccccc2)Cc2nnn(Cc3ccc(Cl)c(Cl)c3)c21` (stereo not given), the selectivity ratio in [1], in data set [3], in [7], in [8], in [10] and in [11] was > 8 throughout. The EC50 was > 100 µM in [2]; > 100 µM in data set [4]; > 100 µM in data set [6]; > 100 µM in data set [9]; 9.45 µM in [12]; > 100 µM in [13]. For the same molecule, the MCC at 72 h in [5] is > 100 µM.

For the molecule `CCOC(=O)C1(Cc2ccccc2)CN(c2ccccc2)Cc2nnn(CCc3ccc(OC)cc3)c21` (stereo not given), the selectivity ratio in data set [1], in data set [3], in data set [7], in data set [8], in data set [10] and in data set [11] was > 8 each time. Besides, the EC50 in [2], in [4], in [6], in data set [9], in data set [12] and in data set [13] was > 100 µM throughout. Also, in data set [5], the MCC at 72 h was ≥ 20 µM.

For `COc1ccccc1CCn1nnc2c1CCN(c1ccccc1)C2`, the selectivity ratio in data set [1], in [3], in [7], in [8], in [10] and in data set [11] was > 8 in each case. Besides, the EC50 in [2], in data set [4], in data set [6], in data set [9], in [12] and in data set [13] was > 100 µM each time. Further, the MCC at 72 h in data set [5] is ≥ 100 µM.

As to `CCOC(=O)C1(Cc2ccccc2)CN(c2ccccc2)Cc2nnn(CCc3cc4ccccc4[nH]3)c21` (stereo not given), the selectivity ratio in [1], in data set [3], in data set [7], in [8], in data set [10] and in data set [11] was > 8 in each case. Also, the concentration giving a half-maximal response (EC50) in [2] is > 100 µM; in [4], > 100 µM; in data set [6], > 100 µM; in data set [9], > 100 µM; in data set [12] it was 9.45 µM; in [13] it was > 100 µM. For the same molecule, the MCC at 72 h in [5] is > 100 µM.

On to `COc1ccc(CCn2nnc3c2CCN(c2ccccc2)C3)cc1`, for which the selectivity ratio in data set [1], in [3], in [7], in [8], in [10] and in [11] was > 8 in each case. Moreover, the 50% effective concentration (EC50) in [2], in data set [4], in data set [6], in data set [9], in data set [12] and in data set [13] was > 100 µM in each case. Moreover, in data set [5], the MCC at 72 h is > 100 µM.

In the case of `CCCCCCCCn1nnc2c1C(Cc1ccccc1)(C(=O)OCC)CN(c1ccccc1)C2` (stereo not given), the selectivity ratio in data set [1], in [3], in [7], in data set [8], in data set [10] and in data set [11] was > 8 in each case. For the same molecule, the EC50 in data set [2], in data set [4], in data set [6], in data set [9], in [12] and in data set [13] was > 100 µM in each case. Further, the MCC at 72 h in data set [5] was ≥ 20 µM.

Regarding `CCOC(=O)C1(Cc2ccccc2)CN(c2ccccc2)Cc2nnn(CCc3ccccc3OC)c21` (stereo not given), the selectivity ratio in [1], in data set [3], in data set [7], in data set [8], in [10] and in data set [11] was > 8 each time. Moreover, the EC50 in [2], in data set [4], in data set [6], in data set [9], in data set [12] and in [13] was > 100 µM throughout. For the same molecule, the MCC at 72 h in data set [5] is ≥ 100 µM.

On to `CCOC(=O)C1(Cc2ccccc2)CN(c2ccccc2)Cc2nnn(Cc3ccco3)c21` (stereo not given), for which the selectivity ratio in data set [1], in data set [3], in [7], in [8], in [10] and in data set [11] was > 8 each time. Moreover, the EC50 in data set [2], in [4], in [6], in data set [9], in [12] and in data set [13] was > 100 µM in each case. For the same molecule, the MCC at 72 h in [5] came to 100 µM.

Take `c1ccc(N2CCc3c(nnn3CC3CC3)C2)cc1`: the selectivity ratio in data set [1], in [3], in data set [7], in data set [8], in data set [10] and in data set [11] was > 8 each time. The EC50 in data set [2], in data set [4], in data set [6], in [9], in [12] and in data set [13] was > 100 µM each time. Also, in [5], the MCC at 72 h was > 100 µM.

As to `Nc1nc2c(ncn2COCCO)c(=O)[nH]1` [ACYCLOVIR], the EC50 in [4] is > 250 µM. In addition, the MCC at 72 h in data set [5] was > 250 µM.

On to `O=c1[nH]c(=O)n([C@H]2C[C@H](O)[C@@H](CO)O2)cc1/C=C/Br` [BRIVUDINE], for which, in data set [4], the half-maximal effective concentration (EC50) was 3.8 µM. For the same molecule, in data set [5], the MCC at 72 h is > 250 µM.

For the molecule `Nc1ccn(C[C@@H](CO)OCP(=O)(O)O)c(=O)n1` [CIDOFOVIR], the EC50 is 3.4 µM in data set [2]; 85 µM in data set [4]; 2.8 µM in data set [6]; 22 µM in [9]; 4.5 µM in [13]. Further, the MCC at 72 h in data set [5] was > 250 µM.

Turning to `Nc1nc2c(ncn2COC(CO)CO)c(=O)[nH]1` [GANCICLOVIR], the EC50 in [4] is > 100 µM. In addition, in [5], the MCC at 72 h is > 100 µM.

As to `Nc1ccn([C@H]2CC[C@@H](CO)O2)c(=O)n1` [ZALCITABINE], the MCC at 72 h in data set [5] is > 250 µM. Besides, in data set [9], the EC50 was determined as 50 µM.

A word on the EC50: it is the concentration that produces a half-maximal response.
